# Data from ChEMBL document CHEMBL1629670, “In vitro activities of retigeric acid B alone and in combination with azole antifungal agents against Candida albicans” (2009).
# Activity calls are given as the source filed them. The calls are words filed in the database; no cut-off is given here.
# How the values were obtained:
# Candida albicans [1] = experiment: Antifungal activity against Candida albicans CA138 after 48 hrs by broth microdilution method; format: functional; details: CA138, 48 h
# How it was run: (§1)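 CLSI M27-A2 broth microdilution of clinical isolates in RPMI 1640 buffered to pH 7.0 with 0.165 M MOPS. Final inoculum 0.5 x 10^3 to 2.5 x 10^3 cells/ml, incubated 35°C for 48 h. Growth read as OD490 with background subtracted. MIC taken as the lowest drug concentration giving 80% growth reduction versus drug-free control. Run in triplicate.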
# Candida albicans [2] = experiment: Antifungal activity against Candida albicans CA127 after 48 hrs by broth microdilution method; format: functional; details: CA127, 48 h; how it was run: as §1
# Candida albicans [3] = experiment: Antifungal activity against Candida albicans CA2 after 48 hrs by broth microdilution method; format: functional; details: CA2, 48 h; how it was run: as §1
# Candida albicans [4] = experiment: Antifungal activity against Candida albicans CA1 after 48 hrs by broth microdilution method; format: functional; details: CA1, 48 h; how it was run: as §1
# Candida albicans [5] = experiment: Antifungal activity against Candida albicans CA135 after 48 hrs by broth microdilution method; format: functional; details: CA135, 48 h; how it was run: as §1
# Candida albicans [6] = experiment: Antifungal activity against Candida albicans CA3 after 48 hrs by broth microdilution method; format: functional; details: CA3, 48 h; how it was run: as §1
# Candida albicans [7] = experiment: Antifungal activity against Candida albicans CA132 after 48 hrs by broth microdilution method; format: functional; details: CA132, 48 h; how it was run: as §1
# Candida albicans [8] = experiment: Antifungal activity against Candida albicans CA137 after 48 hrs by broth microdilution method; format: functional; details: CA137, 48 h; how it was run: as §1
# Candida albicans [9] = experiment: Antifungal activity against Candida albicans CA4 after 48 hrs by broth microdilution method; format: functional; details: CA4, 48 h; how it was run: as §1
# Candida albicans [10] = experiment: Antifungal activity against Candida albicans CA10 after 48 hrs by broth microdilution method; format: functional; details: CA10, 48 h; how it was run: as §1
# Candida albicans [11] = experiment: Antifungal activity against Candida albicans CA2 after 48 hrs by broth microdilution method in presence of itraconazole; format: functional
# How it was run: (§2)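 Checkerboard broth microdilution (CLSI M27-A2) on clinical isolates in RPMI 1640 buffered to pH 7.0 with 0.165 M MOPS. Final inoculum was 0.5 x 10^3 to 2.5 x 10^3 CFU/ml. RAB was tested at 0.25–16 µg/ml against FLC at 0.008–8 µg/ml, or against KCZ or ITR at 0.001–1 µg/ml. Plates ran 48 h at 35°C, read by background-subtracted OD490. MIC was taken at 80% growth reduction versus drug-free control. Run in triplicate.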
# Candida albicans [12] = experiment: Antifungal activity against Candida albicans CA2 after 48 hrs by broth microdilution method in presence of fluconazole; format: functional; how it was run: as §2
# Candida albicans [13] = experiment: Antifungal activity against Candida albicans CA135 after 48 hrs by broth microdilution method in presence of itraconazole; format: functional; how it was run: as §2
# Candida albicans [14] = experiment: Antifungal activity against Candida albicans CA135 after 48 hrs by broth microdilution method in presence of fluconazole; format: functional; how it was run: as §2
# Candida albicans [15] = experiment: Antifungal activity against Candida albicans CA10 after 48 hrs by broth microdilution method in presence of itraconazole; format: functional; how it was run: as §2
# Candida albicans [16] = experiment: Antifungal activity against Candida albicans CA1 after 48 hrs by broth microdilution method in presence of ketoconazole; format: functional; how it was run: as §2
# Candida albicans [17] = experiment: Antifungal activity against Candida albicans CA138 after 48 hrs by broth microdilution method in presence of itraconazole; format: functional; how it was run: as §2
# Candida albicans [18] = experiment: Antifungal activity against Candida albicans CA138 after 48 hrs by broth microdilution method in presence of ketoconazole; format: functional; how it was run: as §2
# Candida albicans [19] = experiment: Antifungal activity against Candida albicans CA137 after 48 hrs by broth microdilution method in presence of fluconazole; format: functional; how it was run: as §2
# Candida albicans [20] = experiment: Antifungal activity against Candida albicans CA1 after 48 hrs by broth microdilution method in presence of fluconazole; format: functional; how it was run: as §2
# Candida albicans [21] = experiment: Antifungal activity against Candida albicans CA132 after 48 hrs by broth microdilution method in presence of itraconazole; format: functional; how it was run: as §2
# Candida albicans [22] = experiment: Antifungal activity against Candida albicans CA10 assessed as log reduction in fungal burden at 8 ug/ml after 48 hrs by time kill analysis in presence of ketoconazole; format: functional, organism-based
# How it was run: (§3)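 Time-kill on CA10 in RPMI 1640 starting at 10^5 CFU/ml. Treatments were RAB 8 µg/ml combined with FLC 8 µg/ml, ITR 8 µg/ml or KCZ 2 µg/ml; DMSO <1%; drug-free growth control. Samples were taken before treatment and at 6, 12, 24 and 48 h, then diluted, plated and counted after 48 h at 35°C.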
# Candida albicans [23] = experiment: Antifungal activity against Candida albicans CA127 after 48 hrs by broth microdilution method in presence of ketoconazole; format: functional; how it was run: as §2
# Candida albicans [24] = experiment: Antifungal activity against Candida albicans CA1 after 48 hrs by broth microdilution method in presence of itraconazole; format: functional; how it was run: as §2
# Candida albicans [25] = experiment: Antifungal activity against Candida albicans CA137 after 48 hrs by broth microdilution method in presence of itraconazole; format: functional; how it was run: as §2
# Candida albicans [26] = experiment: Antifungal activity against Candida albicans CA10 assessed as log reduction in fungal burden at 8 ug/ml after 48 hrs by time kill analysis in presence of fluconazole; format: functional, organism-based; how it was run: as §3
# Candida albicans [27] = experiment: Antifungal activity against Candida albicans CA3 after 48 hrs by broth microdilution method in presence of fluconazole; format: functional; how it was run: as §2
# Candida albicans [28] = experiment: Antifungal activity against Candida albicans CA3 after 48 hrs by broth microdilution method in presence of ketoconazole; format: functional; how it was run: as §2
# Candida albicans [29] = experiment: Antifungal activity against Candida albicans CA4 after 48 hrs by broth microdilution method in presence of itraconazole; format: functional; how it was run: as §2
# Candida albicans [30] = experiment: Antifungal activity against Candida albicans CA2 after 48 hrs by broth microdilution method in presence of ketoconazole; format: functional; how it was run: as §2
# Candida albicans [31] = experiment: Antifungal activity against Candida albicans CA4 after 48 hrs by broth microdilution method in presence of ketoconazole; format: functional; how it was run: as §2
# Candida albicans [32] = experiment: Antifungal activity against Candida albicans CA127 after 48 hrs by broth microdilution method in presence of fluconazole; format: functional; how it was run: as §2
# Candida albicans [33] = experiment: Antifungal activity against Candida albicans CA10 assessed as cell viability after 2 hrs by XTT reduction assay in presence of fluconazole; format: functional, organism-based
# How it was run: (§4)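 Viability was read on CA10 time-kill cultures grown in RPMI 1640 from 10^5 CFU/ml. Treatments were RAB 8 µg/ml plus FLC 8 µg/ml, ITR 8 µg/ml or KCZ 2 µg/ml, with DMSO <1%. At each sampling time a 100-µl aliquot got XTT-menadione (final 0.25 mg/ml and 5 µM) and was held in the dark up to 2 h at 35°C. Formazan was read at 490 nm; triplicate means.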
# Candida albicans [34] = experiment: Antifungal activity against Candida albicans CA4 after 48 hrs by broth microdilution method in presence of fluconazole; format: functional; how it was run: as §2
# Candida albicans [35] = experiment: Antifungal activity against Candida albicans CA10 assessed as cell viability after 2 hrs by XTT reduction assay in presence of itraconazole; format: functional, organism-based; how it was run: as §4
# Candida albicans [36] = experiment: Antifungal activity against Candida albicans CA10 after 48 hrs by broth microdilution method in presence of fluconazole; format: functional; how it was run: as §2
# Candida albicans [37] = experiment: Antifungal activity against Candida albicans CA132 after 48 hrs by broth microdilution method in presence of ketoconazole; format: functional; how it was run: as §2
# Candida albicans [38] = experiment: Antifungal activity against Candida albicans CA127 after 48 hrs by broth microdilution method in presence of itraconazole; format: functional; how it was run: as §2
# Candida albicans [39] = experiment: Antifungal activity against Candida albicans CA135 after 48 hrs by broth microdilution method in presence of ketoconazole; format: functional; how it was run: as §2
# Candida albicans [40] = experiment: Antifungal activity against Candida albicans CA10 after 48 hrs by broth microdilution method in presence of ketoconazole; format: functional; how it was run: as §2
# Candida albicans [41] = experiment: Antifungal activity against Candida albicans CA132 after 48 hrs by broth microdilution method in presence of fluconazole; format: functional; how it was run: as §2
# Candida albicans [42] = experiment: Antifungal activity against Candida albicans CA3 after 48 hrs by broth microdilution method in presence of itraconazole; format: functional; how it was run: as §2
# Candida albicans [43] = experiment: Antifungal activity against Candida albicans CA10 assessed as log reduction in fungal burden at 8 ug/ml after 48 hrs by time kill analysis in presence of itraconazole; format: functional, organism-based; how it was run: as §3
# Candida albicans [44] = experiment: Antifungal activity against Candida albicans CA137 after 48 hrs by broth microdilution method in presence of ketoconazole; format: functional; how it was run: as §2
# Candida albicans [45] = experiment: Antifungal activity against Candida albicans CA10 assessed as cell viability after 2 hrs by XTT reduction assay in presence of ketoconazole; format: functional, organism-based; how it was run: as §4
# Candida albicans [46] = experiment: Antifungal activity against Candida albicans CA138 after 48 hrs by broth microdilution method in presence of fluconazole; format: functional; how it was run: as §2
structure (smiles),measurement,setting,value
CC(=O)N1CCN(c2ccc(OCC3COC(Cn4ccnc4)(c4ccc(Cl)cc4Cl)O3)cc2)CC1 (stereo unspecified) [KETOCONAZOLE],MIC,Candida albicans [1],16 µg/mL
same,MIC,Candida albicans [2],0.031 µg/mL
same,MIC,Candida albicans [3],0.016 µg/mL
same,MIC,Candida albicans [4],0.031 µg/mL
same,MIC,Candida albicans [5],16 µg/mL
same,MIC,Candida albicans [6],0.062 µg/mL
same,MIC,Candida albicans [7],0.031 µg/mL
same,MIC,Candida albicans [8],16 µg/mL
same,MIC,Candida albicans [9],0.062 µg/mL
same,MIC,Candida albicans [10],16 µg/mL
CC(C)[C@H]1CC[C@@H]2[C@]1(C)CC[C@]1(C)[C@H]3CC[C@@H]4[C@](C(=O)O)(C[C@@H](O)[C@H](O)[C@@]4(C)C(=O)O)C3=CC[C@@]21C [RETIGERIC ACID B],fractional inhibitory concentration index (FICI),Candida albicans [11],0.375
same,fractional inhibitory concentration index (FICI),Candida albicans [12],0.25
same,fractional inhibitory concentration index (FICI),Candida albicans [13],0.254
same,MIC,Candida albicans [1],8 µg/mL
same,fractional inhibitory concentration index (FICI),Candida albicans [14],0.127
same,fractional inhibitory concentration index (FICI),Candida albicans [15],0.252
same,fractional inhibitory concentration index (FICI),Candida albicans [16],0.375
same,fractional inhibitory concentration index (FICI),Candida albicans [17],0.254
same,fractional inhibitory concentration index (FICI),Candida albicans [18],0.254
same,fractional inhibitory concentration index (FICI),Candida albicans [19],0.252
same,MIC,Candida albicans [2],16 µg/mL
same,fractional inhibitory concentration index (FICI),Candida albicans [20],0.5
same,fractional inhibitory concentration index (FICI),Candida albicans [21],0.75
same,MIC,Candida albicans [3],16 µg/mL
same,Activity,Candida albicans [22],Active
same,fractional inhibitory concentration index (FICI),Candida albicans [23],0.625
same,MIC,Candida albicans [4],8 µg/mL
same,fractional inhibitory concentration index (FICI),Candida albicans [24],0.75
same,MIC,Candida albicans [5],16 µg/mL
same,fractional inhibitory concentration index (FICI),Candida albicans [25],0.258
same,Activity,Candida albicans [26],Active
same,fractional inhibitory concentration index (FICI),Candida albicans [27],0.5
same,fractional inhibitory concentration index (FICI),Candida albicans [28],0.25
same,MIC,Candida albicans [6],16 µg/mL
same,fractional inhibitory concentration index (FICI),Candida albicans [29],0.625
same,fractional inhibitory concentration index (FICI),Candida albicans [30],0.253
same,fractional inhibitory concentration index (FICI),Candida albicans [31],0.75
same,fractional inhibitory concentration index (FICI),Candida albicans [32],0.5
same,Activity,Candida albicans [33],Active
same,fractional inhibitory concentration index (FICI),Candida albicans [34],0.625
same,MIC,Candida albicans [7],8 µg/mL
same,Activity,Candida albicans [35],Active
same,fractional inhibitory concentration index (FICI),Candida albicans [36],0.126
same,fractional inhibitory concentration index (FICI),Candida albicans [37],0.625
same,fractional inhibitory concentration index (FICI),Candida albicans [38],0.375
same,MIC,Candida albicans [8],16 µg/mL
same,fractional inhibitory concentration index (FICI),Candida albicans [39],0.125
same,fractional inhibitory concentration index (FICI),Candida albicans [40],0.254
same,MIC,Candida albicans [9],8 µg/mL
same,fractional inhibitory concentration index (FICI),Candida albicans [41],0.75
same,fractional inhibitory concentration index (FICI),Candida albicans [42],0.375
same,MIC,Candida albicans [10],16 µg/mL
same,Activity,Candida albicans [43],Active
same,fractional inhibitory concentration index (FICI),Candida albicans [44],0.25
same,Activity,Candida albicans [45],Active
same,fractional inhibitory concentration index (FICI),Candida albicans [46],0.252
